Assay results: ChEMBL document CHEMBL1151748, “Synthesis, modeling, and RET protein kinase inhibitory activity of 3- and 4-substituted beta-carbolin-1-ones” (J Med Chem, 2008)
Active and inactive are the calls of the source. The rule behind the calls is not given here.

Experiments:
[1] = target: Proto-oncogene tyrosine-protein kinase receptor Ret (Homo sapiens, UniProt P07949); assay: Inhibition of recombinant RET active protein by immunoblotting
NIH3T3 [2] = assay: Antiproliferative activity against mouse NIH3T3 cells expressing RET C634R mutant associated with MEN2A syndrome after 72 hrs; conditions: NIH3T3, 72 h
NIH3T3 [3] = assay: Antiproliferative activity against mouse NIH3T3 cells after 72 hrs; conditions: NIH3T3, 72 h
NIH3T3 [4] = assay: Inhibition of RET oncoprotein expression in mouse NIH3T3 cells transfected with RET C634R mutant associated with MEN2A syndrome at 2.5 to 10 uM after 24 hrs by Western blot; type: functional, cell-based
Procedure, shortened: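 NIH3T3MEN2A cells were exposed to compound or to DMSO vehicle for 24 h. Whole-cell lysates were Western blotted with anti-Ret (H300) and anti-phospho-Ret (Y1062) antibodies. Actin served as the loading control, and a lysate of untreated parental NIH3T3 cells was run alongside.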

NIH3T3 [5] = assay: Antiproliferative activity against mouse NIH3T3 cells transfected with H-RAS oncogene after 72 hrs; conditions: NIH3T3, 72 h

Proto-oncogene tyrosine-protein kinase receptor Ret, sequence (P07949 whole entry): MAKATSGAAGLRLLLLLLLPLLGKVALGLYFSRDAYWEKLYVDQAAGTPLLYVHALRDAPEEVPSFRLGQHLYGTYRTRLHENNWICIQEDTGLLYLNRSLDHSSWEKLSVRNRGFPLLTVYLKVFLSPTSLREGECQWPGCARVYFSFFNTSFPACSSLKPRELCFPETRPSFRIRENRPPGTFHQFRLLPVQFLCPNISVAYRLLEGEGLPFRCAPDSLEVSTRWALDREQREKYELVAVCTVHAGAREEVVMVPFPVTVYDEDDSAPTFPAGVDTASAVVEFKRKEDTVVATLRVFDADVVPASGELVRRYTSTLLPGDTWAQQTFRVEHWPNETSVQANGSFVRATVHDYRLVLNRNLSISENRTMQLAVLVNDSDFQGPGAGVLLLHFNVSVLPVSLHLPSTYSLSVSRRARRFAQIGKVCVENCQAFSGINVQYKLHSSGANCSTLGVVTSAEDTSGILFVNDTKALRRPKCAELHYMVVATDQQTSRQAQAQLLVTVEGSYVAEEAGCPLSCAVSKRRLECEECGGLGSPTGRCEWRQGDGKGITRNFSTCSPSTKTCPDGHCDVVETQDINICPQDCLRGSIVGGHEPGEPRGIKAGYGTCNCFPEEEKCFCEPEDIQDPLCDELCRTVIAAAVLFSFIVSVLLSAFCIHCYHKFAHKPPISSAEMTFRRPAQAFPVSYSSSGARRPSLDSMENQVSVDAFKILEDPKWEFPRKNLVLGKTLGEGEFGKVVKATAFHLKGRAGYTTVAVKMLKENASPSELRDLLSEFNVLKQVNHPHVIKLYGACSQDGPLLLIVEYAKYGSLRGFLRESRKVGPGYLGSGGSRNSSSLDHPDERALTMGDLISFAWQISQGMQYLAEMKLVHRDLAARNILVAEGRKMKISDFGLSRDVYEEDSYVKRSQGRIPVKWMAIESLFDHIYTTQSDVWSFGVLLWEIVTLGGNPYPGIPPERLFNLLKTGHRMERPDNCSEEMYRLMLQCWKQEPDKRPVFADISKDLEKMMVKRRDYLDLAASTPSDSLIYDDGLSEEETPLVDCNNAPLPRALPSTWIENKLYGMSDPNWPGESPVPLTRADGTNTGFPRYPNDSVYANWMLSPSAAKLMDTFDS

COc1cc2c3c(C)c[nH]c(=O)c3n(C)c2cc1OC
IC50 [1]: > 0.6 µM
IC50 (NIH3T3 [2]): 5.6 µM
IC50 (NIH3T3 [3]): 10.6 µM

COc1cc2c3ccn(Cc4ccccc4)c(=O)c3n(C)c2cc1OC
IC50 [1]: > 0.6 µM
IC50 (NIH3T3 [2]): 15.9 µM

COc1ccc(CN2CC=C(c3ccc(O)cc3)c3c(n(C)c4cc(OC)c(OC)cc34)C2=O)cc1
IC50 (NIH3T3 [2]): 6.8 µM

COc1cc2c3c(-c4ccc(O)cc4)c[nH]c(=O)c3n(C)c2cc1OC
IC50 (NIH3T3 [2]): 1.95 µM
Activity (NIH3T3 [4]): Active
IC50 (NIH3T3 [3]): 7.2 µM
IC50 (NIH3T3 [5]): 6.6 µM

COc1cc2[nH]c3c(=O)[nH]c(-c4ccccc4)cc3c2cc1OC
IC50 (NIH3T3 [2]): 13.3 µM

COc1cc2[nH]c3c(=O)[nH]cc(-c4ccc(O)cc4)c3c2cc1OC
IC50 [1]: 0.11 µM
IC50 (NIH3T3 [2]): 4.7 µM
IC50 (NIH3T3 [3]): 13.9 µM
IC50 (NIH3T3 [5]): 13.5 µM

COc1ccc(C2=CCNC(=O)c3c2c2cc(OC)c(OC)cc2n3C)cc1
IC50 (NIH3T3 [2]): 9.9 µM

COc1cc2c3c(-c4ccc(O)cc4)c[nH]c(=O)c3n(Cc3ccccc3)c2cc1OC
IC50 (NIH3T3 [2]): 7.5 µM
IC50 (NIH3T3 [3]): 17.7 µM

COc1cc2c3c(n(C)c2cc1OC)C(=O)NCC=C3c1ccc(O)cc1
IC50 (NIH3T3 [2]): 14.4 µM

COc1cc2c3cc(-c4ccccc4)[nH]c(=O)c3n(C)c2cc1OC
IC50 (NIH3T3 [2]): 34.4 µM

COc1cc2c3c(-c4cccc(O)c4)c[nH]c(=O)c3n(C)c2cc1OC
IC50 [1]: 0.09 µM
IC50 (NIH3T3 [2]): 3.2 µM
IC50 (NIH3T3 [3]): 6.7 µM
IC50 (NIH3T3 [5]): 6.1 µM

COc1cc2[nH]c3c(c2cc1OC)C(c1ccc(O)cc1)=CCNC3=O
IC50 (NIH3T3 [2]): 19.8 µM

COc1cc2c3c(-c4ccccc4)c[nH]c(=O)c3n(C)c2cc1OC
IC50 [1]: 0.25 µM
IC50 (NIH3T3 [2]): 3.3 µM
IC50 (NIH3T3 [3]): 17.8 µM
IC50 (NIH3T3 [5]): 13.8 µM

COc1ccc2c(c1)c1c(-c3ccc(O)cc3)c[nH]c(=O)c1n2C
IC50 (NIH3T3 [2]): 12.2 µM
IC50 (NIH3T3 [3]): 25 µM
IC50 (NIH3T3 [5]): > 30 µM

COc1cc2c3c(n(C)c2cc1OC)C(=O)NCC=C3C
IC50 (NIH3T3 [2]): 16.7 µM

COc1cc2c3c(n(C)c2cc1OC)C(=O)NCC=C3
IC50 (NIH3T3 [2]): 7.8 µM

COc1cc2c3c(n(C)c2cc1OC)C(=O)N(C)CC=C3c1ccc(O)cc1
IC50 (NIH3T3 [2]): 18.4 µM

Cn1c2ccccc2c2c(-c3ccc(O)cc3)c[nH]c(=O)c21
IC50 (NIH3T3 [2]): 17.3 µM
IC50 (NIH3T3 [3]): > 30 µM
IC50 (NIH3T3 [5]): > 30 µM
